Experiment: Toxicity liver stage against HepG2, at 10uM
Format: cell-based
Set-up: test concentration 10 uM, cell line HepG2-A16-CD81EGFP
Details: human, HepG2-A16-CD81EGFP cells; read-out: INHIBITION
Method in brief: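 Uninfected HepG2-A16-CD81EGFP cells, 3 × 10^3 per well, 1536-well, plated on prespotted compound at 10 μM final, parasite-free screening media added to match infected plates; puromycin 10 μM positive, DMSO 0.5% negative; run in parallel with 48 h PbLuc assay at 37 °C, 5% CO2; viability by CellTiter-Glo luminescence, normalized to controls.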

Row | Compound | cytotoxicity at 10 µM [%]
1 | COc1ccnc(NC2CCN(CC(=O)Nc3ccccc3)CC2)n1 | -11
2 | CC(=O)N1CCC(N[C@@H]2CO[C@H](CNC(=O)c3cccs3)[C@H]2O)CC1 | 1.96
3 | COCCCNc1c(-c2ccc(Cl)cc2)c(=O)c1=O | 39.2
4 | Cc1nn(C2CCCC2)c2c1C(c1ccc3c(c1)OCO3)SCC(=O)N2 (stereo not given) | -1.52
5 | O=C(NC1CCN(c2ccc(-c3ccccc3F)nn2)C1)C1CCC1 (stereo not given) | 26
6 | Cc1nnc([C@@H]2CC[C@@H]3[C@@H](CCN3C3CCOCC3)O2)o1 | 8.58
7 | CC1c2ncc(Cn3cncn3)n2CCN1C(=O)c1ccccn1 (stereo not given) | -0.785
8 | O=C([C@@H]1CCO[C@@H]2CCN(CC3CC3)C[C@H]21)N1CCCCO1 | 6.59
9 | CN1CCc2c(C#N)c(NCCc3ccccc3)n3cnnc3c2C1 | 12.4
10 | Cc1nc(-c2ccc(Cl)cc2)n(CC(=O)NC(C)C)c(=O)c1CCO | -8.88
11 | Nc1nnnn1NCc1cccc(Cl)c1Cl | 11.5
12 | CCn1cc(NS(=O)(=O)c2ccc(Br)s2)c(C(N)=O)n1 | 2.3
13 | CCN1CCN(S(=O)(=O)c2cc(Cl)c(Cl)cc2C)CC1 | 2.28
14 | c1cnc(N2CCCC(c3csc(Nc4cnccn4)n3)C2)nc1 (stereo not given) | 8.33
15 | Cc1cc(-c2cnn(CCNC(=O)Cc3ccccn3)c2C2CC2)on1 | 2.8
16 | CCc1cc(C(=O)N2CCCC(Cc3ccc(NC)nn3)C2)on1 (stereo not given) | -14.1
17 | CN(C(=O)Nc1cccnc1)C1CCN(c2ccc(Cl)cc2)CC1 | -2.46
18 | Cc1cc(C(=O)N(C)S(C)(=O)=O)ccc1F | -38.4
19 | NC(=O)N1CCCCCC1C1CCN(c2nccc(C(F)(F)F)n2)CC1 (stereo not given) | 4.82
20 | C1=C(CNC2CCc3ncnn3C2)COc2ccccc21 (stereo not given) | -2.28
21 | COc1ccc(Cl)cc1CS(=O)(=O)Cc1nc(C)no1 | -2.53
22 | Cc1cc(NC(=O)NCCO)nn1-c1ccc(Cl)cc1Cl | -136

Row | Compound | cytotoxicity at 10 µM [%]
23 | CCCn1nc2c(cc1=O)CN(Cc1nc(-c3ccoc3)no1)CC2 | 8.64
24 | Cc1ccc(C2CN(C(=O)NCc3nnc4ccccn34)CCO2)o1 (stereo not given) | 5.62
25 | Cc1nn(C)c(C)c1C(=O)NC(C)CC(=O)c1cccs1 (stereo not given) | -5.08
26 | CCN1CCN(C2CCN(C(C(N)=O)c3ccccc3)CC2)C1=O (stereo not given) | -10.3
27 | N#Cc1ccc(CNCCS(=O)(=O)N2CCc3ccccc32)cc1 | -4.11
28 | Cn1cccc1C(=O)NC(C)(C(N)=O)c1cccc(C(F)(F)F)c1 (stereo not given) | 3.61
29 | CCc1nnc(C2Cc3ccccc3CN2Cc2nc(C3CC3)no2)o1 (stereo not given) | -8.03
30 | CCOC(=O)NCCC(=O)NCc1ccc(Oc2ccc(F)cc2)nc1 | -18.9
31 | Cc1cn2c(n1)CCC(NS(=O)(=O)c1cc(C)sc1C)C2 (stereo not given) | 2.74
32 | CCc1ccc(C2CCCN2C(=O)NCC(=O)NCC(C)C)o1 (stereo not given) | 17.7
33 | CCS(=O)(=O)NCCCNC1CSCCc2ccccc21 (stereo not given) | -3.66
34 | O=C(NC1CCN(c2cccc(OC(F)(F)F)c2)C1=O)C1CC1 (stereo not given) | 19.2
35 | CC(C#N)CSc1ccccc1NCC(=O)NC(=O)NC(C)(C)C (stereo not given) | 11.7
36 | COc1ccc(N2CCC(N(C)C(=O)C(C)SC)CC2)cc1 (stereo not given) | 1.69
37 | Cc1noc(C)c1CN(Cc1ccccc1)C(C)C | -9.74
38 | CCOc1cccc(CCNC(=O)Cc2ccn[nH]2)n1 | -27.2
39 | Cc1cccc(COc2ccc(NC(=O)C(C)NC(N)=O)c(C)c2)c1 (stereo not given) | -28
40 | CCc1nnc(CN(C)CC2CCCCC2)o1 | 0.897
41 | CS(=O)(=O)c1cccc(OCC(=O)N2CCCC2c2ccc[nH]2)c1 (stereo not given) | 3.92
42 | CCN(CC)S(=O)(=O)N(Cc1ccccn1)Cc1ccccc1C | 16.9
43 | c1csc(C(CNCc2cccc3c2OCO3)N2CCOCC2)c1 (stereo not given) | -44.4
44 | CN(Cc1nnc(-c2ccco2)o1)C(C(N)=O)c1cccc(F)c1 (stereo not given) | 16.7

Row | Compound | cytotoxicity at 10 µM [%]
45 | CN1CCOC(C(=O)Nc2ccc3c(c2)nc(C2CC2)n3C)C1 (stereo not given) | -5.5
46 | Cc1c(C(C)NC(=O)Nc2ccccc2F)cnn1C (stereo not given) | -45.2
47 | CC(C)c1noc(CS(=O)(=O)CC(=O)NCCOc2ccccc2)n1 | -10
48 | CCc1noc(CN(C)Cc2ccc(N3CCCCC3)cc2)n1 | -5.88
49 | CCOCC1c2c(ncn2C)CCN1C(=O)c1cscn1 (stereo not given) | -98.2
50 | OCCN1CCC(F)(F)C2(CCN(c3cccnc3)C2)C1 (stereo not given) | -94.7
51 | Cn1cccc1C(=O)NCc1cn2c(n1)CN(C(=O)c1ccsc1)CC2 | -112
52 | CN1C(=O)CC(c2cnn(C)c2)C12CCN(C(=O)c1cscn1)CC2 (stereo not given) | -76.6
53 | Cc1[nH]c2ccccc2c1-c1ccnc(NCCN2CCCCC2)n1 | -1.36
54 | COCCN(C)C[C@@H]1CN(C(=O)C(C)(C)c2ccccc2)C[C@@H]1CO | 16.7
55 | COc1cccc2ccc(CN3CCN(c4ncccc4C)CC3)nc12 | -5.21
56 | CN(Cc1cccnc1)CC1CC12CCCC2 (stereo not given) | -0.243
57 | O=C1NCCN2CCN(C(=O)NCCc3ccccc3)CC12 (stereo not given) | 17.6
58 | CC(C)=CCCC(C)CN1CCC(n2cc(C(=O)NCCO)nn2)CC1 (stereo not given) | 0.232
59 | Cc1ccc(S(=O)(=O)N2CCC(Cn3cc(C(C)(C)N)nn3)CC2)s1 | 6.74
60 | CCC(=O)N1CCN(C(=O)Nc2cccc(F)c2)[C@H]2CS(=O)(=O)C[C@H]21 | -46.8
61 | COc1ccc(CN(Cc2ccsc2)CC2CCCO2)cn1 (stereo not given) | -6.16
62 | Cc1cc(CNC(=O)CC2CCN(C(C)C)CC2)n(C)n1 | -1.77
63 | CN1CC2(CCCN(c3cnccn3)C2)OC1=O (stereo not given) | -43.2
64 | Cc1ccc(CN(Cc2ccccn2)C(=O)[C@H]2CC[C@@H](N)C2)s1 | -0.327
65 | CCN(C)C(=O)c1ccc(N2CCC(Oc3cccc(F)c3)CC2)nc1 | -23.7
66 | CN(Cc1ccoc1)C(=O)C1CCN(C(=O)C2CCCC2)CC1 | -7.77

Row | Compound | cytotoxicity at 10 µM [%]
67 | CCCN(Cc1cnc2ccccc2n1)Cc1ccccc1OC | -40.1
68 | COC1CCCN(Cc2cc(O)c3cc(C)cc(C)c3n2)C1 (stereo not given) | 3.54
69 | Cc1cc(C)nc(CN(C)C(=O)C(c2cccnc2)N2CCCC2)c1 (stereo not given) | -45.4
70 | CCCc1nnc(N2CC[C@@](O)(C3CCOCC3)[C@H](C)C2)s1 | 8.26
71 | CCC(C(=O)N(Cc1ccccc1OC)C1CC1)n1cccn1 (stereo not given) | -44
72 | O=C(c1cccnc1)N1CCOC(CCCc2ccccc2)C1 (stereo not given) | 7.07
73 | Cc1nc(N)nc(C)c1CC(=O)NCc1ccc2nonc2c1 | 5.6
74 | Cc1nc2c(c(=O)n1C)CCN(Cc1cc3ccccc3[nH]1)CC2 | -8.42
75 | CC(C)CNC(=O)c1ccc2c(=O)n(-c3ccccc3)cnc2c1 | -5.52
76 | CN(C)C1CCCN(C(=O)c2ccc3sc4c(c3c2)CCNC4=O)CC1 (stereo not given) | -8.58
77 | CCC(C(=O)NCc1csc(-c2ncccn2)n1)n1cccn1 (stereo not given) | -5.79
78 | Cc1noc(C)c1-c1n[nH]c2c1CN(S(=O)(=O)c1cccs1)CC2 | -12.1
79 | CNC(=O)[C@@H]1C[C@@H](N)CN1C1CCN(c2ccccc2F)CC1 | -53.3
80 | COc1cnc(C2(O)CCN(C(=O)c3cccnc3)CC2)c(OC)n1 | 0.41
81 | CCc1noc(CN(C)CC(c2cccs2)N2CCOCC2)n1 (stereo not given) | -4.56
82 | CN1C(=O)CN(C(=O)c2ccc(=O)n(C)c2)c2ccccc21 | -6.67
83 | Cc1csc(N2CCN(C(=O)C(C)n3cncn3)CC2)n1 (stereo not given) | 0.652
84 | CC(C)Sc1ncccc1C(=O)NCc1ccc(O)cc1 | -3.29
85 | O=C(COCCc1ccccc1)N1CCCC(n2cccn2)C1 (stereo not given) | -3.42
86 | CCn1cnnc1C1CCN(C(=O)CCCOc2ccccc2)CC1 | 0.927
87 | CC(=O)Nc1nc(CN2CCCC2Cn2cncn2)cs1 (stereo not given) | 0.222
88 | CCn1cnnc1C1CCN(C(=O)c2cc3c(s2)CCC3)CC1 | -8.93

Row | Compound | cytotoxicity at 10 µM [%]
89 | CCc1nnc2n1CCN(C(=O)c1ccc(-c3ccco3)nc1C)C2 | -7.23
90 | CC(OCC1CC1)C(=O)N1CCCN(Cc2cnn(C)c2)CC1 (stereo not given) | 2.55
91 | Cn1ccc(C(=O)NCc2cccc(NC(=O)C3CCC3)c2)cc1=O | -10
92 | Cc1noc(C2CCCN(C(=O)c3ccc(Br)o3)C2)n1 (stereo not given) | 1.73
93 | Cc1cccc(Nc2cc(C)nc(C3CCN(C(C)C)C3)n2)n1 (stereo not given) | 9.93
94 | c1cnc(N2CCC3(CCCN(CC4CC4)C3)CC2)nc1 | -3.24
95 | CCCN1CCC(c2nc3ccc(NCc4ccccc4)cn3n2)CC1 | -125
96 | CN(C)C1CC2(CCN(C(=O)NC3CC3)CC2)c2ccccc21 (stereo not given) | -112
97 | CO[C@H]1CCN(Cc2cccs2)[C@@H]2CN(Cc3ccncc3)C[C@H]12 | 2.31
98 | Cn1ccnc1CN1CCC2(CC1)COC2 | 6.81
99 | O=C(c1ccc2[nH]ccc2c1)N1CC[C@@H]2CN(CC3CC3)CCO[C@@H]2C1 | -108
100 | O=C(NC1CC1)[C@H]1C[C@@H]2CCN(Cc3ccc4c(c3)OCO4)C[C@@H]2O1 | 0.782
101 | CC(C)Oc1ncnc2c1CCN(Cc1ccc(F)cc1)CC2 | 5.68
102 | CC(C)NC(=O)[C@H]1C[C@H]2OCC[C@H]2N(Cc2ccc3ccccc3n2)C1 | -56.3
103 | CS(=O)(=O)N1CCCCC12CCCN(Cc1nccs1)C2 (stereo not given) | 9.94
104 | O=S(=O)(C1CC1)N1CCc2onc(COc3ccccn3)c2C1 | -4.38
105 | CC(C)Nc1nc2c(c(NC3CC3)n1)CCN(Cc1nccn1C)CC2 | 0.325
106 | COCc1cnc2n1CCN(C(=O)c1ccc3ccccc3n1)C2C (stereo not given) | -112
107 | Fc1cnc(N2CCC3(CC2)CN(Cc2cccs2)CCO3)nc1 | 12.4
108 | Cc1ccc(N2CCC3(CN(Cc4cccs4)CCC3(F)F)C2)nn1 (stereo not given) | 8.39
109 | COCCN1CCCCC12CC(=O)N(c1cccc(C#N)c1)C2 (stereo not given) | -102
110 | CC(C)CCN1C[C@@H]2C[C@H](C(=O)NCC(C)C)[C@H](C1)O2 | 5.9
